In ChEMBL document CHEMBL1145630, “Antidiabetic activity of N-(6-substituted-1,3-benzothiazol-2-yl)benzenesulfonamides” (2008):

Columns and labels:
[1] = molecular target: 11-beta-hydroxysteroid dehydrogenase 1 (Homo sapiens) (UniProt P28845); assay: Inhibition of human 11beta-HSD1 expressed in HEK293 cells at 10 uM by scintillation proximity assay; format: cell-based
Summary of the method: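 Cell-based scintillation proximity assay in HEK293 cells stably transfected with full-length human hsd11b1, grown in DMEM. Compounds were added at 1% final DMSO with 20 nM tritiated cortisone (final), 2 h at 37 °C. Medium was mixed with anti-mouse YSi SPA beads and anti-cortisol antibody in Tris-HCl pH 7.0 buffer, 2 h at room temperature. Inhibition was calculated against an uninhibited control.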

Rattus norvegicus [2] = assay: Antidiabetic effect in streptozo-nicotinamide rat model of diabetes assessed as change in blood glucose level at 100 mg/kg, po after 1 hr relative to control; format: functional
Summary of the method: (§1)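 Type 2 diabetes was induced in overnight-fasted rats with i.p. streptozotocin 65 mg/kg, given 15 min after i.p. nicotinamide 110 mg/kg. Rats with glucose above 250 mg/dL at 72 h were used, n = 5 per group. Compounds were suspended in 1% Tween 80 and given orally. Controls received vehicle; glibenclamide 5 mg/kg was the reference. Caudal-vein glucose was read by glucose-oxidase glucometer at 0, 1, 3, 5 and 7 h.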

Rattus norvegicus [3] = assay: Antidiabetic effect in streptozo-nicotinamide rat model of diabetes assessed as change in blood glucose level at 100 mg/kg, po after 3 hrs relative to control; format: functional; summary of the method: as §1
Rattus norvegicus [4] = assay: Antidiabetic effect in streptozo-nicotinamide rat model of diabetes assessed as change in blood glucose level at 100 mg/kg, po after 7 hrs relative to control; format: functional; summary of the method: as §1
Rattus norvegicus [5] = assay: Antidiabetic effect in streptozo-nicotinamide rat model of diabetes assessed as change in blood glucose level at 100 mg/kg, po after 5 hrs relative to control; format: functional; summary of the method: as §1

Sequence of 11-beta-hydroxysteroid dehydrogenase 1 (Homo sapiens) (P28845 whole entry, looked up): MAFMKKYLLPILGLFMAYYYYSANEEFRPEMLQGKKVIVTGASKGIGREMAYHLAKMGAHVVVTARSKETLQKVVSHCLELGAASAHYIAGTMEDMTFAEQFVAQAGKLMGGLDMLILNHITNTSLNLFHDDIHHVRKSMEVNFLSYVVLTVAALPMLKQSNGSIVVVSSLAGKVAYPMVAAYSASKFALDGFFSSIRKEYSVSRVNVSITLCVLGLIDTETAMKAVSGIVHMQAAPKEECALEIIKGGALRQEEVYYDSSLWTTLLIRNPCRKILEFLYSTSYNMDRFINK

SMILES | inhibition [1] [%] | Activity (Rattus norvegicus [2]) [%] | Activity (Rattus norvegicus [3]) [%] | Activity (Rattus norvegicus [4]) [%] | Activity (Rattus norvegicus [5]) [%]
CCOc1ccc2nc(NS(=O)(=O)c3ccc(C)cc3)sc2c1 | 16.4 |  |  |  | 
COc1ccc(Cl)cc1C(=O)NCCc1ccc(S(=O)(=O)NC(=O)NC2CCCCC2)cc1 [GLYBURIDE] |  | 78 | 32.6 | 55.4 | 51.5
CCOc1ccc2nc(NS(=O)(=O)c3ccc([N+](=O)[O-])cc3)sc2c1 | 15.5 |  |  |  | 
Cc1ccc2nc(NS(=O)(=O)c3ccc(Cl)cc3)sc2c1 | 27.2 | 34 | 36.1 | 21.4 | 12.2
Cc1ccc2nc(NS(=O)(=O)c3ccc([N+](=O)[O-])cc3)sc2c1 | 11.1 |  |  |  | 
CC(=O)Nc1ccc(S(=O)(=O)Nc2nc3ccc([N+](=O)[O-])cc3s2)cc1 | 7.69 | 37.2 | 11.8 | 30 | 4

The next lines start with results.

inhibition [1] [%] | SMILES | Activity (Rattus norvegicus [2]) [%] | Activity (Rattus norvegicus [3]) [%] | Activity (Rattus norvegicus [4]) [%] | Activity (Rattus norvegicus [5]) [%]
25.6 | COc1ccc(S(=O)(=O)Nc2nc3ccc([N+](=O)[O-])cc3s2)cc1 | 77.1 | 49 | 29 | 19.1
53.3 | COc1ccc2nc(NS(=O)(=O)c3ccc([N+](=O)[O-])cc3)sc2c1 | 69.7 | 42.5 | 27.8 | 18.1
37.6 | COc1ccc2nc(NS(=O)(=O)c3ccccc3)sc2c1 | 78.1 | 62.9 | 53.2 | 31.5
